An excerpt weighted towards active compounds, which were near 1.1% of everything screened.
GSK3B inh = human GSK3beta kinase inhibition; P49841; GST-GSK3beta kinase, ADP-Glo luminescence, 60 min; active compounds read low; activity score (negative = inhibition), % at 10 µM; 300,000 compounds, 0.038% hits; AID 2097;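 active means more than half of replicate wells score below -50%, meaning over 50% inhibition versus plate controls; inconclusive means some replicates but at most half score below -50%; inactive means no replicate scores below -50%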;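 further: 0% = median DMSO wells and -100% = median GW8510 positive control wells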
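Assay system: GST-tagged human GSK3beta kinase, cell-free; Input: 1.6 ng GSK3beta; Medium: Tris/MgCl2 kinase buffer; Timing: 60 min enzyme reaction, room temperature; Signal: ADP-Glo luminescence quantifying ADP generated by kinase; Evaluation: score relative to plate controls; Benchmarks: DMSO neutral wells and GW8510 at 20 µM as positive.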
SR-BI HDL uptake = mouse SR-BI HDL lipid transfer inhibition; ldlA[mSR-BI] CHO cells, DiI-HDL uptake fluorescence, 3 h; 320,000 compounds, 0.96% hits; Q61009; inhibition, % at 12.5 µM;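 active means mean replicate inhibition of at least 70% and a set share of replicates each scoring 70 or more; inconclusive means meets just one of the two criteria; inactive means fails both criteria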;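 further: 0% = median of neutral control wells and 100% = median of positive control wells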
GSK3A inh = human GSK-3 alpha kinase inhibition | P49840 | ADP-Glo luminescence, 60 min | inhibition, % at 10 µM | 320,000 compounds, 0.1% hits | AID 2650;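 active means more than half of replicates show inhibition above 20%; inconclusive means some but at most half of replicates above 20% inhibition; inactive means no replicate shows inhibition above 20%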;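 further: GST-tagged GSK-3 alpha with peptide substrate and 25 µM ATP; 0% = DMSO neutral wells and 100% = GW8510 positive control wells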
CDK5 p35 inh = inhibitors of human CDK5/p35 kinase; 330,000 compounds, 0.01% hits; Recombinant CDK5/p35, ADP-Glo luminescence, 60 min; inhibition, % at 10 µM; AID 488839;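 active means highest replicate inhibition of at least 50% and at least 75% of replicates reaching 50%; inconclusive means only one of the two criteria met; inactive means both criteria failed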;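 further: plate controls were DMSO neutral control for no effect and GW8510 at 10 µM for full effect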
Target sequence (Q00535 whole entry, looked up): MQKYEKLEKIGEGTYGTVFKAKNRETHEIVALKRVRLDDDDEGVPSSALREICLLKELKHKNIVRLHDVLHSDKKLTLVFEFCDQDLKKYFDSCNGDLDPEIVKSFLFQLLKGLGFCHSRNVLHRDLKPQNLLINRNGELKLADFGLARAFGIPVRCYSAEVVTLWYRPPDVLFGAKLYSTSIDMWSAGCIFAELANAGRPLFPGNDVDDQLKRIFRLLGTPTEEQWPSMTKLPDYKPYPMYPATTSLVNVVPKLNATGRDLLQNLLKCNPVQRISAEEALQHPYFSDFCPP
Target sequence (Q15078 whole entry, looked up): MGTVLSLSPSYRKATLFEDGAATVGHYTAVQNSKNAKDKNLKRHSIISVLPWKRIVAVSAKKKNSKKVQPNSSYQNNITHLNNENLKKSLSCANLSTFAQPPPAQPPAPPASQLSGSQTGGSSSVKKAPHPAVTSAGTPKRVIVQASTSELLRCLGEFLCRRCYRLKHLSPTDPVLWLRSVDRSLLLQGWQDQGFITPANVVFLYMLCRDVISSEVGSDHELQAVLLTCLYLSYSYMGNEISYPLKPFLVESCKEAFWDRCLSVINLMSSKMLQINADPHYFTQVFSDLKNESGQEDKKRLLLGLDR
SR-BI DiI-HDL act = activators of SR-BI mediated HDL lipid uptake; CHO ldlA[mSR-BI] cells, DiI-HDL uptake fluorescence, 3 h; 100 = double the neutral-control signal; 320,000 compounds, 0.096% hits; AID 504775; activation, % at 12.5 µM;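 active means mean replicate activation of at least 60% and every replicate at or above 60%; inconclusive means mean or all-replicate condition met, but not both; inactive means mean below 60% and not all replicates reaching 60%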;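 further: 0% = median plate neutral-control signal and 100% = twice that signal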
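Material: SR-BI-overexpressing, LDLR-lacking CHO cells | Dosing: Single compound concentration, delivered by pin transfer | Probe or stimulus: Labelled HDL, 10 µg/mL | Signal: Bottom-read cell fluorescence after medium removal, ex 550/em 595 nm | Schedule: 3 h, 37 °C | Evaluation: HDL uptake via cellular fluorescence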
An asterisk follows results filed as active; ? = inconclusive; . = not tested or not shown.

SMILES | GSK3B inh | SR-BI HDL uptake | GSK3A inh | CDK5 p35 inh | SR-BI DiI-HDL act
Cc1ccc(C(=O)Nc2cccc(-c3ccc(N4CCOCC4)nn3)c2)cc1[N+](=O)[O-] | -4.7 | 73.3* | -0.9 | 1.1 | -73.3
O=C1[C@H](Cc2ccccc2)NCC=CC[C@H](c2ccc(Cl)cc2)N1Cc1ccccc1 | . | -19.6 | . | 0.5 | 19.6
CCOc1ccccc1C=NNC(=O)C(=O)NN=Cc1ccccc1OCC | . | 24.8 | . | 1.8 | -24.8
O=C(c1ccc2c(=O)n3c(nc2c1)CCC3)N1CCCSC1=Nc1ccccc1 | -2.6 | 26.0 | -2.1 | -0.3 | -26.0
COc1cc(-c2noc(C)c2/C=C/c2ccc(OC(C)=O)cc2)cc(OC)c1OC | 2.7 | 74.9* | -1.4 | 1.9 | -74.9
Nc1nc(NCCCN2CCOCC2)nc(Nc2cccc(Cl)c2)c1[N+](=O)[O-] | -76.7* | 19.1 | 77.9* | -0.5 | -19.1
CCC(C)NCC(=O)Nc1cc(S(=O)(=O)N(CC)c2ccccc2)ccc1Cl (configuration not stated) | 0.2 | 72.1* | -1.0 | 0.4 | -72.1
O=C(CCSc1nc(-c2ccc3c(c2)OCO3)cc(C(F)(F)F)n1)NCc1ccco1 | 0.3 | 81.8* | 1.5 | -0.1 | -82.6
C/C(=N\NC(=O)CN1CCN(S(=O)(=O)c2ccc(C)cc2)CC1)c1ccc(O)cc1 | -1.2 | 3.4 | -1.0 | 1.0 | -3.4
CCOC(=O)C1=C(CN2CCN(C(=O)c3ccco3)CC2)NC(=O)NC1c1ccc(Cl)cc1 (configuration not stated) | -21.6 | 69.5 | 0.3 | 0.8 | -69.5
COc1ccc(OCC(=O)N2CCN(c3nnc(-c4ccc(C)cc4)c4ccccc34)CC2)cc1 | 3.5 | 76.7* | -0.6 | 0.5 | -76.7
COc1ccc(S(=O)(=O)N2CCOCC2)cc1NC(=O)CN1C(=O)NC(C)(C2CC2)C1=O (configuration not stated) | . | 8.6 | -1.2 | -1.9 | -8.6
COc1ccc(C(CC(=O)O)c2cc(OC)c(OC)c(OC)c2)cc1OC (configuration not stated) | . | -430.4 | . | 0.7 | 430.4*
COc1ccc(-c2ccc(NCCC3=CCCCC3)nn2)cc1OC | 2.2 | 74.9* | 5.6 | -1.9 | -74.9
Clc1ccc(CSc2nnc(-c3ccncc3)o2)cc1 | -48.1 | -1.4 | 9.9 | 0.9 | 1.4
CCCCC/C=N/NC(=O)c1[nH]c2ccc([N+](=O)[O-])cc2c1C | -6.2 | 98.3* | 0.3 | -4.3 | -98.3
Cc1cc(/C=N/NC(=O)c2ccncc2)c(C)n1-c1cccc(C(F)(F)F)c1 | 0.9 | 74.2* | -4.8 | -0.9 | -74.2
CN(C)CCCNc1nc(N)c([N+](=O)[O-])c(NCCO)n1 | -25.4 | 0.8 | 50.0* | 0.8 | -0.7
COc1ccc(CN2CCNC(=O)C2CC(=O)N2CCCCO2)cc1OC (configuration not stated) | 0.6 | 0.6 | 1.9 | -1.8 | -0.6
Cc1nc2sccn2c(=O)c1Cl | -3.6 | -16.9 | -0.1 | 1.4 | 16.9
CCN(CC)c1ccc(/C=N/Nc2nc3ccccc3[nH]2)c(O)c1 | -0.3 | 113.7* | -0.7 | 0.3 | -113.6
O=C(CCC(=O)N1CCOCC1)NCCc1ccccc1 | . | -6.9 | -4.0 | -0.5 | 6.9
COC(=O)c1[nH]c2ccc(C)cc2c1NC(=O)CN1CCc2cc(OC)c(OC)cc2C1 | 1.9 | 13.9 | 0.1 | -2.2 | -13.9
CCOC(=O)c1[nH]cnc1N=Nc1c(O)ccc2ccccc12 | -0.3 | 79.6* | -3.6 | -1.6 | -79.6
Cc1ccc(Nc2nc(NCCCN3CCOCC3)nc(N)c2[N+](=O)[O-])cc1 | -1.6 | -4.9 | 57.5* | 0.0 | 4.9
SMILES | GSK3B inh | SR-BI HDL uptake | GSK3A inh | CDK5 p35 inh | SR-BI DiI-HDL act
COc1ccc(/C=N/NC(=O)c2cccc(NC(=O)c3ccccc3Cl)c2)c(OC)c1 | 0.4 | 76.6* | 6.3 | 0.8 | -76.6
CCOc1ccccc1/C=N/NC(=O)c1ccc(Cn2cc([N+](=O)[O-])cn2)o1 | -1.2 | 86.7* | 3.6 | 0.3 | -86.7
CCOc1cc(-c2nc(-c3ccccc3OC)no2)cc(OCC)c1OCC | 0.1 | 80.3* | -2.0 | -0.8 | -80.3
CC(=O)c1cc(-c2ccccc2)n(CCC(=O)NC2CCCC2)c1C | 2.1 | 10.3 | -1.3 | -2.2 | -10.3
N#Cc1c(N2CCSCC2)nsc1-c1ccccc1Cl | -0.9 | 28.4 | -2.1 | 0.5 | -28.4
Cc1cc(/C=N/NC(=O)c2cccc(F)c2)c(C)n1-c1ccccc1 | 2.0 | 73.0* | 1.5 | -0.7 | -73.0
Cc1cccc(C(=O)c2c(N)sc3c2CCCC3)c1 | 0.7 | 64.6 | 0.1 | 0.4 | -64.6
CC(=NNC(=O)c1ccncc1)c1ccccc1O | . | 55.4 | . | 3.0 | -55.4
CCOc1cc(N(CC)CC)ccc1/C=C(/C#N)c1nc2ccccc2[nH]1 | -1.1 | 108.8* | -6.8 | -0.4 | -108.8
O=C1Nc2ccccc2N(O)N1c1ccc(S(=O)(=O)N2CCCCCC2)cc1 | 1.5 | -32.0 | -1.1 | -2.5 | 32.0
Oc1ccccc1-c1cc(-c2ccc3c(c2)OCCO3)n[nH]1 | -1.3 | 77.7* | 1.7 | 0.7 | -77.7
CCOc1ccc(NCc2nnc(SCC(=O)Nc3nc(-c4ccccc4)cs3)n2-c2ccccc2)cc1 | 5.6 | 74.7* | 0.5 | -2.6 | -74.7
CCOC(=O)C1CCNC(=O)C1=O (configuration not stated) | . | -7.0 | . | -1.9 | 7.0
Cc1ccc(COc2ccsc2C(=O)NNC(N)=S)cc1 | 1.3 | -11.1 | -2.9 | -5.2 | 11.1
CCC(NC(=S)NC1CCCCC1)c1ccc(C)cc1 (configuration not stated) | -0.7 | -6.0 | -0.8 | 2.1 | 6.0
O=C(Nc1cccc(-c2csc(Nc3ccc(Cl)cc3)n2)c1)c1cc([N+](=O)[O-])cc(C(F)(F)F)c1 | 0.0 | 126.9* | 0.4 | 0.2 | -126.9
O=C(COC(=O)c1c(F)cccc1F)Nc1ccc(N2CCCCC2)cc1 | . | 3.6 | -1.9 | -1.4 | -3.6
COc1cccc(C(=O)Nc2nnc(SCC(=O)Nc3ccc(NC(C)=O)cc3)s2)c1 | -2.2 | 7.5 | -2.8 | -0.8 | -7.5
COc1ccc(/C=C/c2c(-c3ccccc3OC)sc3ccccc23)cc1OC | . | 45.8 | -2.3 | -0.9 | -45.8
CCOC(=O)CCc1ccc(NC(=O)/C=C/c2ccc([N+](=O)[O-])o2)cc1 | . | 74.4* | . | -1.0 | -74.4
CC(C)n1ncc2c(C(=O)Nc3cccc(S(=O)(=O)N(C)C)c3)cc(C3CC3)nc21 | . | 76.3* | -3.9 | -1.2 | -76.3
C=CCNc1nc(N)c([N+](=O)[O-])c(Nc2ccccc2OC)n1 | -12.2 | -3.7 | 22.4 | -0.7 | 3.7
COc1ccc(C(CC(=O)O)NC(=O)Cc2ccccc2)cc1OC (configuration not stated) | 4.0 | -25.3 | 0.4 | 2.0 | 25.3
Cc1c(C(=O)c2ccc(Cl)c(Cl)c2)cnc2cc3c(cc12)OCO3 | -13.1 | -68.6 | -2.3 | -1.6 | 68.6*
COc1ccc(C=NN=C2c3ccccc3-c3ccccc32)cc1OC | . | 79.4* | . | 0.5 | -79.4

Screening results: PubChem, Broad Institute
